# Results gathered from unrelated publications.
# Compare with care: the assays were run in different laboratories. pIC50: −log10 of the molar value.
SMILES,target or system,assay,system,setting,measurement,result
CC(C)C[C@@H]1NC(=O)[C@H](CC(N)=O)NC(=O)[C@H](CCCNC(=N)N)NC(=O)[C@H]([C@@H](C)O)NC(=O)[C@@H]2CSSC[C@@H]3NC(=O)[C@H]([C@@H](C)O)NC(=O)CNC(=O)CNC(=O)[C@H](C(C)C)NC(=O)[C@@H]4CSSC[C@H](NC(=O)[C@H](CCCCN)NC(=O)[C@H](CSSC[C@H](NC(=O)[C@H](C(C)C)NC(=O)[C@@H]5CCCN5C(=O)[C@H](CC(C)C)NC1=O)C(=O)NCC(=O)N[C@@H](CCC(=O)O)C(=O)N[C@@H]([C@@H](C)O)C(=O)N4)NC(=O)CNC(=O)[C@@H]1CCCN1C(=O)[C@H]([C@@H](C)O)NC(=O)[C@H](CC(N)=O)NC3=O)C(=O)N[C@@H](CO)C(=O)N[C@@H](Cc1c[nH]c3ccccc13)C(=O)N1CCC[C@H]1C(=O)N[C@@H](C(C)C)C(=O)N2,Sf9,"cell growth or viability, MTT",,24 h,pIC50,5.74
C[N+]1=C2C=C(N)C(=O)c3[nH]cc(c32)CC1,Plasmodium falciparum,"parasite growth, SYBR Green",DD2,blood stage,pIC50,6.39
O[C@@H](CN[C@@H](COCC1CC1)Cc1ccccc1)c1cc(Cl)cc2c1-c1ccc(Cl)cc1C2,Plasmodium falciparum,"parasite growth, SYBR Green",W2,"48 h, drug-resistant strain, blood stage",pIC50,8.27
CC(C)C[C@@H]1NC(=O)[C@H](CC(N)=O)NC(=O)[C@H](CCCNC(=N)N)NC(=O)[C@H]([C@@H](C)O)NC(=O)[C@@H]2CSSC[C@@H]3NC(=O)[C@H]([C@@H](C)O)NC(=O)CNC(=O)CNC(=O)[C@H](C(C)C)NC(=O)[C@@H]4CSSC[C@H](NC(=O)[C@H]([C@@H](C)O)NC(=O)[C@H](CSSC[C@H](NC(=O)[C@H](C(C)C)NC(=O)[C@@H]5CCCN5C(=O)[C@H](CC(C)C)NC1=O)C(=O)NCC(=O)N[C@@H](CCC(=O)O)C(=O)N[C@@H]([C@@H](C)O)C(=O)N4)NC(=O)CNC(=O)[C@@H]1CCCN1C(=O)[C@H]([C@@H](C)O)NC(=O)[C@H](CC(N)=O)NC3=O)C(=O)N[C@@H](CO)C(=O)N[C@@H](Cc1c[nH]c3ccccc13)C(=O)N1CCC[C@H]1C(=O)N[C@@H](C(C)C)C(=O)N2,Sf9,"cell growth or viability, MTT",,24 h,pIC50,5.74
OC(c1cc(C(F)(F)F)nc2c(C(F)(F)F)cccc12)C1CCCCN1 (stereo not shown),Plasmodium falciparum,"parasite growth, SYBR Green",W2,"48 h, drug-resistant strain, blood stage",pIC50,7.68
Cn1cc2c3c1C(=O)C(N)=CC3=[N+](C)CC2,Plasmodium falciparum,"parasite growth, SYBR Green",W2,blood stage,pIC50,5.52
CC(C)C[C@@H]1NC(=O)CNC(=O)[C@H](CC(N)=O)NC(=O)[C@H](CCCNC(=N)N)NC(=O)[C@H]([C@@H](C)O)NC(=O)[C@@H]2CSSC[C@@H]3NC(=O)[C@H]([C@@H](C)O)NC(=O)CNC(=O)CNC(=O)[C@H](C(C)C)NC(=O)[C@@H]4CSSC[C@H](NC(=O)[C@H]([C@@H](C)O)NC(=O)[C@H](CSSC[C@H](NC(=O)[C@H](C(C)C)NC(=O)[C@H](CCCCN)NC1=O)C(=O)NCC(=O)N[C@@H](CCC(=O)O)C(=O)N[C@@H]([C@@H](C)O)C(=O)N4)NC(=O)CNC(=O)[C@@H]1CCCN1C(=O)[C@H]([C@@H](C)O)NC(=O)[C@H](CC(N)=O)NC3=O)C(=O)N[C@@H](CO)C(=O)N[C@@H](Cc1c[nH]c3ccccc13)C(=O)N1CCC[C@H]1C(=O)N[C@@H](C(C)C)C(=O)N2,Sf9,"cell growth or viability, MTT",,24 h,pIC50,< 4.49
Cc1c2ccncc2c(C)c2c1[nH]c1ccccc12,NCI-H460,"cell growth or viability, SRB",,72 h,GI50,4.1 µM
CCCCNC[C@@H](O)c1cc(Cl)cc2c1-c1ccc(Cl)cc1C2,Plasmodium falciparum,"parasite growth, SYBR Green",W2,"48 h, drug-resistant strain, blood stage",pIC50,7.54
Cn1cc2c3c1C(=O)C(N)=CC3=NCC2,Plasmodium falciparum,"parasite growth, SYBR Green",3D7,blood stage,pIC50,5.48
